Tests used:
BXPC-3 = assay: Cytotoxicity against human BxPC3 cells assessed as decrease in cell viability after 72 hrs by MTS assay; assay type: functional, cell-based; conditions: BXPC-3, 72 h
How it was run: (§1)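 Cell proliferation assay using the MTS reagent. Compounds were tested as a dilution series, and EC50 values were derived from the concentration–response data.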

SK-OV-3 = assay: Cytotoxicity against human SKOV3 cells assessed as decrease in cell viability after 72 hrs by MTS assay; assay type: functional, cell-based; conditions: SK-OV-3, 72 h; how it was run: as §1
MES-SA = assay: Cytotoxicity against human MESSA cells assessed as decrease in cell viability after 72 hrs by MTS assay; assay type: functional, cell-based; how it was run: as §1
HUVEC = assay: Cytotoxicity against human HUVEC cells assessed as decrease in cell viability after 72 hrs by MTS assay; assay type: cell-based; how it was run: as §1
MES-SA/Dx5 = assay: Cytotoxicity against human MES-SA/Dx5 cells assessed as decrease in cell viability after 72 hrs by MTS assay; assay type: functional, cell-based; conditions: MES-SA/Dx5, 72 h; how it was run: as §1
MCF7 = assay: Cytotoxicity against human MCF7 cells assessed as decrease in cell viability after 72 hrs by MTS assay; assay type: functional, cell-based; conditions: MCF7, 72 h; how it was run: as §1
HepG2 = assay: Cytotoxicity against human HepG2 cells assessed as decrease in cell viability after 72 hrs by MTS assay; assay type: functional, cell-based; conditions: HepG2, 72 h; how it was run: as §1
U-87 MG = assay: Cytotoxicity against human U87MG cells assessed as decrease in cell viability after 72 hrs by MTS assay; assay type: functional, cell-based, U-87MG ATCC; how it was run: as §1
HCT-116 = assay: Cytotoxicity against human HCT116 cells assessed as decrease in cell viability after 72 hrs by MTS assay; assay type: functional, cell-based; conditions: HCT-116, 72 h; how it was run: as §1
786-0 = assay: Cytotoxicity against human 786-O cells assessed as decrease in cell viability after 72 hrs by MTS assay; assay type: functional, cell-based; conditions: 786-0, 72 h; how it was run: as §1
NCI-H1975 = assay: Cytotoxicity against human NCI-H1975 cells assessed as decrease in cell viability after 72 hrs by MTS assay; assay type: functional, cell-based; conditions: NCI-H1975, 72 h; how it was run: as §1
CCRF S-180 = assay: Cytotoxicity against mouse S180 cells assessed as decrease in cell viability after 72 hrs by MTS assay; assay type: functional, cell-based; conditions: CCRF S-180, 72 h; how it was run: as §1

CC1(C)[C@H]2OC(=O)O[C@H]2[C@@H](O)[C@]2(C=O)[C@H]3CC[C@]4(C)[C@@H](c5ccc(=O)oc5)[C@@H](Cl)C[C@]4(O)C3=CC[C@@H]12 gave an EC50 (BXPC-3) of 1000 nM, an EC50 (SK-OV-3) of 530 nM and an EC50 (MES-SA) of 940 nM. It also gave an EC50 (HUVEC) of 800 nM, an EC50 (MES-SA/Dx5) of 720 nM and an EC50 (MCF7) of 960 nM. It also gave an EC50 (HepG2) of 1300 nM, an EC50 (U-87 MG) of 610 nM and an EC50 (HCT-116) of 610 nM. It also gave an EC50 (786-0) of 350 nM, an EC50 (NCI-H1975) of 590 nM and an EC50 (CCRF S-180) greater than 20000 nM.

From ChEMBL document CHEMBL4266027, “Cyanobufalins: Cardioactive Toxins from Cyanobacterial Blooms” (J Nat Prod, 2018)
